Data set [1] relates to Human alphaherpesvirus 1. Briefly: Antiviral activity against HSV1 in african green monkey Vero cells assessed as reduction in number of plaques after 66 hrs. It is filed as functional, organism-based. The method in brief:
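Confluent Vero monolayers were seeded at 2 × 10^4 cells/well in DMEM with 10% calf serum. Samples were dissolved in DMSO, diluted in medium and added in triplicate at 100, 50, 20, 10, 5, 2 and 1 µg/ml, with 30 PFU HS-1 per well. Wells were incubated 66 h at 37° under ~15% CO2, then formaldehyde-fixed, crystal violet-stained and scored visually. The value is the lowest concentration giving the stated % plaque reduction.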

Data set [2] is described as follows: Cytotoxicity against african green monkey Vero cells after 66 hrs. Particulars: chlorocebus sabaeus. It is filed as cell-based. The gist of the method: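 Confluent Vero monolayers in DMEM with 10% calf serum received triplicate serial dilutions of DMSO-dissolved samples at 1–100 µg/ml, with higher levels where needed. The cytotoxic concentration is reported as CD50.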

Data set [3] has as its system Human alphaherpesvirus 1. Briefly: Antiviral activity against HSV1 in african green monkey Vero cells assessed as reduction in number of plaques at 0.1 mg/ml after 66 hrs. Also on record: scale not given: the % may be the effect or the level left. The format is functional. The method in brief:
(§1)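 Vero cells seeded at 2 × 10^4 per 200 µl well in DMEM with 10% calf serum, grown to confluence at 37° under ~15% CO2. Medium replaced with compound dilutions in triplicate, each well inoculated with 30 PFU HSV-1. Incubated 66 h, then formaldehyde-fixed and crystal violet-stained. Plaque reduction was scored visually.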

For data set [4], the system named is Human alphaherpesvirus 1. Briefly: Antiviral activity against HSV1 in african green monkey Vero cells assessed as reduction in number of plaques at 0.005 mg/ml after 66 hrs. It is filed as functional. Also on record: scale not given: the % may be the effect or the level left. The gist of the method:
as §1

Values after ≈ are worked out from the molar mass of the structure shown. Active and inactive are the calls of the source. The calls are words filed in the database; no cut-off is given here. Bounds are passed on as bounds.

For `C[C@@]1(CO)C[C@H](O)C[C@@]2(C)[C@H]1CC[C@H]1C[C@H]3[C@H](O)[C@]12CC[C@]3(C)O`, the outcome with Human alphaherpesvirus 1 [1] was inactive. In data set [2], this compound returned a half-maximal cytotoxic concentration (CC50) at 66 h of 70 µg/mL (≈ 207 µM).
With `CC1(C)C[C@H](O)C[C@@]2(C)[C@H]1CC[C@H]1C[C@@]3(O)C[C@]12CC[C@]3(C)O`, the Activity in the data set on Human alphaherpesvirus 1 [3] was 27%. In addition, half-maximal cytotoxicity in data set [2] (CC50 at 66 h) was put at 150 µg/mL (≈ 465 µM).
For `C[C@@]1(CO)C[C@H](O)C[C@@]2(C)[C@H]1CC[C@H]1C[C@H]3C[C@]12CC[C@]3(C)O` the same measures were 67% and 200 µg/mL (≈ 620 µM).
For `CC1(C)C[C@H](O)C[C@@]2(C)[C@H]1C[C@H](O)[C@H]1C[C@H]3C[C@]12CC[C@]3(C)O`, the result in the data set with Human alphaherpesvirus 1 [1] was inactive. In data set [2], this compound yielded a CC50 at 66 h of 70 µg/mL (≈ 217 µM).
`C[C@]1(CO)C[C@H](O)C[C@@]2(C)[C@H]1CC[C@H]1C[C@H]3C[C@]12CC[C@]3(C)O` showed a 50% cytotoxic concentration (CC50) at 66 h in data set [2] of over 399 µg/mL.
For `CC1(C)C[C@H](O)C[C@@]2(C)[C@H]1C[C@@H](O)[C@H]1C[C@H]3C[C@]12CC[C@]3(C)O`, the Activity with Human alphaherpesvirus 1 [3] was 33%. Also, the cytotoxic concentration (CC50) at 66 h in data set [2] is 200 µg/mL (≈ 620 µM).
Consider `C[C@@]1(CO)C[C@H](O)C[C@@]2(C)[C@H]1CC[C@@]1(O)C[C@H]3C[C@]12CC[C@]3(C)O`, for which the outcome in the data set with Human alphaherpesvirus 1 [1] was inactive. In data set [2], the 50% cytotoxic concentration (CC50) at 66 h came to 660 µg/mL (≈ 1950 µM).
`C[C@@]1(CO)[C@H](O)CC[C@@]2(C)[C@H]1CC[C@H]1C[C@@H]3C[C@@]12CC[C@]3(O)CO` [APHIDICOLIN]: the Activity in the data set on Human alphaherpesvirus 1 [4] turned out to be 100%. For the same compound, in data set [2], the CC50 at 66 h turned out to be 200 µg/mL (≈ 591 µM).
As to `CC1(C)C[C@H](O)C[C@@]2(C)[C@H]1CC[C@@]1(O)C[C@H]3C[C@]12CC[C@]3(C)O`, the Activity with Human alphaherpesvirus 1 [3] was 93%. In data set [2], this compound yielded a half-maximal cytotoxic concentration (CC50) at 66 h of 300 µg/mL (≈ 930 µM).
For `CC1(C)C[C@H](O)C[C@@]2(C)[C@H]1C[C@H](O)[C@@]1(O)C[C@H]3C[C@@]21CC[C@]3(C)O`, the outcome with Human alphaherpesvirus 1 [1] was inactive. Further, in data set [2], half-maximal cytotoxicity (CC50 at 66 h) was put at 40 µg/mL (≈ 118 µM).
With `C[C@]1(CO)C[C@H](O)C[C@@]2(C)[C@H]1CC[C@H]1C[C@H]3C[C@]12CC[C@@]3(O)CO`, in data set [2], the half-maximal cytotoxic concentration (CC50) at 66 h is over 399 µg/mL.
Same read-out and setting: to `CC1(C)C[C@H](O)C[C@@]2(C)[C@H]1CC[C@H]1C[C@H]3C[C@]12CC[C@]3(C)O` [STEMODIN] belongs 40 µg/mL (≈ 131 µM).

The record behind these values is ChEMBL document CHEMBL1150199, “Preparation, characterization, and antiviral activity of microbial metabolites of stemodin” (J Nat Prod, 1991).
